MPTP inh – mitochondrial permeability transition pore inhibitors, primary screen, biochemical, isolated mouse mitochondria, absorbance | Ca2+ swelling absorbance, 30 min | inhibition, % at 10 µM | 360,000 tested, 1.4% active | AID 602449, 2012;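 active means inhibition of 50% or more, scaled per plate between neutral and stimulator controls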;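 further: 0% = DMSO wells given calcium and 100% = 1 mM EGTA wells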
MC4R antag cAMP – MC4R antagonists of cAMP signaling, primary screen, cell-based, TR-FRET, antagonist arm of biased-ligand search; 360,000 tested, 0.48% active; inhibition, % at 6.5 µM; AID 540295, 2011; MC4R-expressing cells, MTII-stimulated cAMP, LANCE TR-FRET; Melanocortin receptor 4 (Homo sapiens), P32245;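 active means inhibition above its plate's cutoff, the mean of tested wells on that plate plus 3 SD, cut at about 29% in these data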;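 further: 0% = Melanotan II alone and 100% = Melanotan II plus saturating MCL0020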
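Test system: U2OS cells stably expressing human melanocortin 4 receptor (MC4R); also added: Melanotan II challenge; compound: 6.5 µM single dose; timing: 30-min compound preincubation, 1-h Melanotan II challenge, 1-h detection, room temperature; signal: Eu-cAMP/anti-cAMP TR-FRET, emission 671 nm; repeats: one well per compound, no replicates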
ATG4B inhibitor – ATG4B protease inhibitors, primary screen, biochemical, fluorescence, uHTS | Cysteine protease ATG4B (Homo sapiens), Q9Y4P1 | ATG4B cleavage of LC3-PLA2, NBD-HPC fluorescence, 1 h | inhibition, % at 8.33 µM | 340,000 tested, 0.51% active; in the data active means inhibition above about 40%
Target sequence (Q9Y4P1 whole entry, looked up): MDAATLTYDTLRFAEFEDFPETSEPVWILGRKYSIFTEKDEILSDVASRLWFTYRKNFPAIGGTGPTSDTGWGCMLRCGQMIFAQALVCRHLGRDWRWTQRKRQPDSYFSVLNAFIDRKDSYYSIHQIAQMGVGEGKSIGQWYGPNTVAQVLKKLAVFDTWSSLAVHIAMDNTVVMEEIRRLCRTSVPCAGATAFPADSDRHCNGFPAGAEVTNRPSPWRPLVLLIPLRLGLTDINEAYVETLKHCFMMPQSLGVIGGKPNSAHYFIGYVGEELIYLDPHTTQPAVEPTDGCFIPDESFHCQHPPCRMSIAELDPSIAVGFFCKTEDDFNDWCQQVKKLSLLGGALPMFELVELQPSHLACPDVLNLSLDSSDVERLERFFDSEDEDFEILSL
SMARCA2 activ – SMARCA2 (BRM) function activators, primary screen, cell-based, luminescence, high throughput. MG213 cells, MMTV-luciferase reporter, dexamethasone, overnight. activation, % at 9.1 µM. 370,000 tested, 1% active. AID 652017, 2013; in the data active means activation above about 7.8%;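 further: 0% = vehicle wells and 100% = reference activator wells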
MC4R barr agon – MC4R agonists recruiting beta-arrestin, primary screen, cell-based, luminescence, agonist arm of biased-ligand search; Melanocortin receptor 4 (Homo sapiens), P32245; U2OS MC4R beta-arrestin complementation; percent of melanotan II response, DMSO zero; activation, % at 8.9 µM; 360,000 tested, 0.98% active; AID 540308, 2011;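 active means activation above a per-plate cutoff, the mean activation of sample wells on that plate plus 3 SD, cut at about 8% in these data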
MC4R barr ag – MC4R beta-arrestin agonists, retest, confirmation, cell-based, luminescence, U2OS; AID 602192, 2012; activation, % at 8.9 µM; 2,400 tested, 31% active; shares compounds with MC4R barr agon; U2OS MC4R beta-arrestin recruitment; scaled DMSO 0%, Melanotan II 100%;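 active means mean activation across replicates above the hit cutoff set in the earlier primary screen, cut at about 8% in these data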
MOR DOR agonist – agonists of MOR-DOR heterodimerization, counter-screen for MC4R biased agonist project, cell-based, luminescence; shares compounds with MC4R barr agon; U2OS PathHunter beta-arrestin, beta-gal luminescence; percent of deltorphin B response, DMSO zero; activation, % at 9.2 µM; 2,400 tested, 5.8% active; AID 602194, 2012;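 active means mean activation across replicates exceeds the hit threshold derived in the earlier primary screen, cut at about 18% in these data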;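 further: 100% = deltorphin B at 0.9 µM final and 0% = DMSO alone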
* hit, by the source's call; . = not tested or not shown. This is a sample that favours compounds with a hit; in the whole collection about 4.1% have one here.

SMILES | MPTP inh | MC4R antag cAMP | ATG4B inhibitor | SMARCA2 activ | MC4R barr agon | MC4R barr ag | MOR DOR agonist
COc1cccc(COC(=O)c2ccc3c(c2)NC(=O)C(C)S3)c1OC (centres undefined) | -1 | 2 | -1 | 0 | 19* | 3 | 9
COc1ccc(-c2nsc(SCC(=O)Nc3cc(C)on3)n2)cc1 | 4 | 6 | 2 | 2 | 17* | -1 | 7
CCN(CC)S(=O)(=O)c1ccc(Cl)c(NC(=O)COc2ccc3c(C)cc(=O)oc3c2)c1 | 0 | -2 | 10 | -3 | -1 | . | .
COC(=O)[C@]12C[C@H](CC(=O)N3CCN(C(=O)c4ccco4)CC3)C(=O)N(Cc3ccccc3)C1=C[C@H](C1CCCC1)O[C@@H]2C | . | . | . | -6 | . | . | .
S=c1nc(Cc2ccccc2)[nH]c2ccccc12 | 0 | 9 | 7 | -1 | 1 | . | .
CC(=O)Nc1cccc(-c2cc(C(C)=O)c3n(c2=O)CCC3)c1 | . | . | . | 1 | . | . | .
CC(COc1ccc(Cl)cc1)CN1CCC(C(O)(c2ccccc2)c2ccccc2)CC1 (centres undefined) | . | . | . | -3 | . | . | .
O=C(CCN1C(=O)/C(=C/c2ccccc2F)SC1=S)NC1C=CS(=O)(=O)C1 (centres undefined) | 0 | -3 | -7 | -4 | 10* | -1 | 2
COc1ccc(NS(=O)(=O)c2ccc(Br)cc2)cn1 | -2 | -2 | 0 | -2 | 0 | . | .
O=CNc1cc(-c2ccsc2)cn2c(-c3ccccc3)cnc12 | 1 | -5 | . | 4 | 32* | 35* | 6
CCOC(=O)[C@]12CCCCC/C=C\1N(Cc1ccc(OC)cc1)C(=O)[C@H]2CC(=O)NCc1ccc(OC)c(OC)c1 | . | . | . | -4 | . | . | .
COc1cc(-c2nnc3sc(-c4cccs4)nn23)cc(OC)c1OC | 0 | -29 | -11 | 4 | 15* | -1 | 6
CC(=O)c1cccc(NC(=O)CSc2nc3ccccc3c(=O)n2CCCN2CCOCC2)c1 | 0 | 0 | -8 | -2 | 0 | . | .
Cc1ccc2cc(C)c(SCC(=O)Nc3cc(C)on3)nc2c1 | 0 | 18 | 8 | -3 | 20* | 6 | 3
OC1(c2cccc(C(F)(F)F)c2)CCN(c2ncnc3c2[nH]c2ccccc23)CC1 | 21 | 6 | 32 | -4 | 11* | 2 | 5
COc1cc(NC(=O)COc2ccccc2[N+](=O)[O-])ccc1NC(=O)c1cccs1 | 2 | -4 | -4 | 1 | 38* | 18* | 10
O=C(Nc1nnc(SCc2ccccc2)s1)c1cc2c(s1)CCCC2 | -4 | -3 | -2 | -1 | 20* | 8.3* | 3
CN1CCN(C2=CC3=CC(=C(C#N)C#N)CCC3CC2)CC1 (centres undefined) | 2 | -24 | -185 | . | 15* | 14* | 7
COc1ccc(CCNC(=O)CSc2cn(Cc3ccccc3)c3ccccc23)cc1OC | -1 | -12 | -18 | 4 | 13* | 6 | 4
N#Cc1cn(-c2ccccc2)nc1-c1ccccc1 | 0 | 0 | 3 | 2 | 12* | -1 | 9
COc1ccc(N/C(C)=C/C(=O)c2ccccc2)cc1 | -1 | -6 | 2 | -1 | 0 | . | .
Cc1ccccc1C(=O)N[C@H](C(=O)Nc1ccc(Cl)c(Cl)c1)C(C)C | 23 | 7 | 3 | -2 | 17* | -1 | 4
Cn1c(-c2ccc(Cl)cc2)ccc(C#N)c1=O | -1 | -2 | 0 | 2 | 11* | 0 | 5
CC/C(=N/Nc1cccc(C)c1)c1cnnc(SC)n1 | 8 | -16 | 2 | -1 | 21* | 4 | 4
CC(C)CC(=O)Nc1ccc(C(=O)Cn2nc(C(=O)O)c3ccccc3c2=O)cc1 | 0 | 9 | 1 | -1 | -1 | . | .
CCOC(=O)c1c(NC(=O)Nc2ccc(Cl)cc2)sc(C)c1C | 2 | 10 | -13 | 2 | 7 | . | .

Screening results: PubChem, several laboratories
